b-catenin transl = beta-catenin nuclear translocation modulation | HeLa beta-catenin nuclear translocation, immunofluorescence imaging | nuclear translocation activity, % at 5 µM | 0.3% of 190,000 active | AID 1665;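 active means nuclear translocation activity above 50% at 5 µM, with a well cell count of 50 or more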;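 further: per-cell ratio of nuclear to cytoplasmic median beta-catenin stain intensity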
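System: Human HeLa cells, endogenous beta-catenin | Compound dosing: 5 µM primary, 0.02–20 µM confirmation | Timing: 24 h compound exposure at 37°C, 5% CO2 | Measured by: Fluorescence imaging of beta-catenin antibody stain plus DAPI | Read-out basis: % activation of per-cell nuclear versus cytoplasmic median beta-catenin signal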
Ba/F3 V617F tox = lowers viability of Ba/F3 cells expressing EpoR and JAK2V617F. 1.1% of 220,000 active. ATP luminescence. inhibition, % at 5.6 µM;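 active means inhibition above the campaign mean plus 3 SD over all tested compounds, cut at about 24% in these data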;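 further: cytokine-independent growth of Ba/F3 cells driven by EpoR plus mutant JAK2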
BaF3 tox = counter-screen for JAK2V617F inhibitors: parental Ba/F3 viability inhibitors | CellTiter-Glo ATP luminescence | inhibition, % at 5.6 µM | 1.1% of 220,000 active | AID 1486;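 active means inhibition above a per-campaign cutoff, the mean inhibition of all tested compounds plus 3 SD, cut at about 27% in these data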
IEC-6 cytotox = counter-screen for KLF5 inhibitors: cytotoxicity in IEC-6 cells; 0.78% of 290,000 active; inhibition, % at 5 µM; IEC-6 cytotoxicity, luminescence viability; in the data active means inhibition above about 22%
KLF5 inhibitor = kruppel-like factor 5 inhibition. inhibition, % at 5 µM. DLD-1 KLF5 promoter-luciferase reporter, luminescence. 0.23% of 290,000 active;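 active means inhibition above a per-plate limit of that plate's mean compound inhibition plus 3 SD, cut at about 60% in these data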;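 further: higher means less KLF5 promoter-driven luciferase light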
MT stabilize HCS = stabilizes microtubules in HeLa cells. HeLa tubulin immunostaining HCS, 24 h; share of cells brighter than vehicle mean+2SD. % tubulin-high responders, % at 10 µM. 0.83% of 200,000 active. AID 2205;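 active means plate Z-score above 3 for both tubulin-high and condensed-nucleus cell shares, with cell loss under 80%, at 10 µM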;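 further: anti alpha tubulin signal scored within the nucleus-defined area of each cell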
BaF3 parental 2 = parental Ba/F3 viability inhibition for JAK2V617F counter-screen; CellTiter-Glo luminescence; cells kept alive by added IL-3; shares compounds with Ba/F3 V617F tox; inhibition, % at 5.6 µM; 31% of 580 active;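 active means cell growth inhibition above the hit limit set in the earlier mutant JAK2 cell screen, cut at about 27% in these data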
JAK2V617F conf = Ba/F3 EpoR-JAK2V617F viability loss, confirmation; shares compounds with Ba/F3 V617F tox; 66% of 580 active; CellTiter-Glo luminescence; inhibition, % at 5.6 µM;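 active means mean inhibition above the hit cutoff derived in the earlier primary screen, cut at about 25% in these data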;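 further: higher means lower luminescence from reduced cell ATP and viability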
Hits are given with their value. Sampled rows, rich in hits. Any-hit rate of the full collection: about 2.1%.

For Cn1cnc([N+](=O)[O-])c1Sc1nc2ccccc2[nH]1 the results were b-catenin transl inactive, Ba/F3 V617F tox 34, BaF3 tox inactive, IEC-6 cytotox inactive, KLF5 inhibitor inactive, BaF3 parental 2 inactive and JAK2V617F conf 44.
O=[N+]([O-])c1cc(S(=O)(=O)NCCN2CCOCC2)ccc1Sc1nnnn1-c1ccccc1 was read as b-catenin transl inactive, Ba/F3 V617F tox 45.8, BaF3 tox inactive, IEC-6 cytotox inactive, KLF5 inhibitor inactive, MT stabilize HCS inactive, BaF3 parental 2 26.9 and JAK2V617F conf 95.8.
O=C(CSc1nnc(-c2ccccc2)n1Cc1ccccc1)N1CCOCC1 was read as b-catenin transl inactive, Ba/F3 V617F tox inactive, BaF3 tox inactive, IEC-6 cytotox inactive, KLF5 inhibitor inactive and MT stabilize HCS inactive.
`Cc1cc2c(Nc3ccccc3)ncnc2s1` gave b-catenin transl inactive, Ba/F3 V617F tox inactive, BaF3 tox inactive, IEC-6 cytotox inactive, KLF5 inhibitor inactive and MT stabilize HCS inactive.
Screening Cc1ccc(CC(=O)NCc2cccnc2)cc1 returned b-catenin transl inactive, Ba/F3 V617F tox 58, BaF3 tox inactive, IEC-6 cytotox inactive, KLF5 inhibitor inactive, MT stabilize HCS inactive, BaF3 parental 2 inactive and JAK2V617F conf inactive.
Screening CCCCN(CC)Cc1ccc(CNC(=O)Nc2ccc(Cl)cc2)o1 returned b-catenin transl inactive, Ba/F3 V617F tox 47, BaF3 tox inactive, IEC-6 cytotox inactive, KLF5 inhibitor inactive, MT stabilize HCS inactive, BaF3 parental 2 inactive and JAK2V617F conf 42.
For Cc1c(C#N)c(NC(=O)CCl)n(Cc2cccs2)c1C the results were b-catenin transl inactive, Ba/F3 V617F tox 36, BaF3 tox inactive, IEC-6 cytotox inactive, KLF5 inhibitor inactive, MT stabilize HCS 40, BaF3 parental 2 35 and JAK2V617F conf 97.
`O=C(O)CCC(=O)Nc1ccc(C(=O)OC2CCCCC2)cc1` gave b-catenin transl inactive, Ba/F3 V617F tox inactive, BaF3 tox inactive, IEC-6 cytotox inactive, KLF5 inhibitor inactive and MT stabilize HCS inactive.
COc1ccc(-c2ccc(SC)nn2)cc1 was read as b-catenin transl inactive, Ba/F3 V617F tox 24, BaF3 tox inactive, IEC-6 cytotox inactive, KLF5 inhibitor inactive, MT stabilize HCS inactive, BaF3 parental 2 32 and JAK2V617F conf 30.
Screening Cc1ccc2nc(C)c(C(=O)N/N=C/c3cccc([N+](=O)[O-])c3)cc2c1 returned Ba/F3 V617F tox inactive, BaF3 tox inactive, IEC-6 cytotox inactive, KLF5 inhibitor inactive and MT stabilize HCS inactive.
O=C(Nc1cccc([N+](=O)[O-])c1)c1cc2ccccc2cc1O was read as b-catenin transl inactive, Ba/F3 V617F tox 24, BaF3 tox inactive, IEC-6 cytotox inactive, KLF5 inhibitor inactive, BaF3 parental 2 64 and JAK2V617F conf 75.
For NC(=O)c1ccccc1NC(=S)NC(=O)CCc1ccccc1 the results were Ba/F3 V617F tox 47, BaF3 tox inactive, IEC-6 cytotox 60, KLF5 inhibitor 68, MT stabilize HCS 23, BaF3 parental 2 inactive and JAK2V617F conf 91.
`COc1ccccc1Nc1nc(-c2c(C)nc3ncccn23)cs1` gave b-catenin transl inactive, Ba/F3 V617F tox 55, BaF3 tox inactive, IEC-6 cytotox inactive, KLF5 inhibitor inactive, MT stabilize HCS 15, BaF3 parental 2 33 and JAK2V617F conf 59.
Screening Cc1cc(F)ccc1NCc1ccncc1 returned b-catenin transl inactive, Ba/F3 V617F tox 50, BaF3 tox inactive, IEC-6 cytotox inactive, KLF5 inhibitor inactive, MT stabilize HCS inactive, BaF3 parental 2 inactive and JAK2V617F conf inactive.
For CCn1cc(CN2CCN(Cc3ccc(C)o3)C(CCO)C2)c2ccccc21 (configuration not stated) the results were b-catenin transl inactive, Ba/F3 V617F tox 43.7, BaF3 tox inactive, IEC-6 cytotox inactive, KLF5 inhibitor inactive, MT stabilize HCS inactive, BaF3 parental 2 inactive and JAK2V617F conf inactive.
Screening CC1CCN(C(=S)Nc2ccc(F)cc2)CC1 returned b-catenin transl inactive, Ba/F3 V617F tox inactive, BaF3 tox inactive, IEC-6 cytotox inactive, KLF5 inhibitor inactive and MT stabilize HCS inactive.
For Cc1ccc2nsnc2c1S(=O)(=O)N1CCN(Cc2ccc3c(c2)OCO3)CC1 the results were b-catenin transl inactive, Ba/F3 V617F tox inactive, BaF3 tox inactive, IEC-6 cytotox inactive, KLF5 inhibitor inactive and MT stabilize HCS inactive.
CCCOc1ccc(C(=O)C(CN2CCCC2)c2ccccc2)cc1 (configuration not stated) was read as b-catenin transl inactive, Ba/F3 V617F tox 65.5, BaF3 tox inactive, IEC-6 cytotox inactive, KLF5 inhibitor inactive, MT stabilize HCS inactive, BaF3 parental 2 52.3 and JAK2V617F conf 99.1.
Screening C=CCn1c(SCC(=O)c2ccc(O)c(O)c2)nnc1-c1ccccc1OC returned b-catenin transl inactive, Ba/F3 V617F tox 34, BaF3 tox inactive, IEC-6 cytotox inactive, KLF5 inhibitor inactive, MT stabilize HCS inactive, BaF3 parental 2 inactive and JAK2V617F conf inactive.
Screening COc1cc(C2NC(=O)NC(C)=C2C(=O)OC(C)C)ccc1OC(=O)c1ccco1 (configuration not stated) returned b-catenin transl inactive, Ba/F3 V617F tox inactive, BaF3 tox inactive, IEC-6 cytotox inactive, KLF5 inhibitor inactive and MT stabilize HCS inactive.
Screening CC(=O)c1ccc(N2CCN(C(=O)c3ccc4ccccc4n3)CC2)cc1 returned b-catenin transl inactive, Ba/F3 V617F tox 76, BaF3 tox inactive, IEC-6 cytotox inactive, KLF5 inhibitor inactive, MT stabilize HCS inactive, BaF3 parental 2 inactive and JAK2V617F conf inactive.
Screening CCOC(=O)N1CCN(C(=O)c2cc(-c3ccc(OCC)cc3)nc3ccccc23)CC1 returned Ba/F3 V617F tox 68, BaF3 tox inactive, IEC-6 cytotox 24, KLF5 inhibitor inactive, MT stabilize HCS inactive, BaF3 parental 2 69 and JAK2V617F conf 94.
Screening COCCOC(=O)c1[nH]c2c(c1C)C(=O)CC(c1ccc(N(C)C)cc1)C2 (configuration not stated) returned b-catenin transl inactive, Ba/F3 V617F tox inactive, BaF3 tox inactive, IEC-6 cytotox inactive, KLF5 inhibitor inactive and MT stabilize HCS inactive.
Cc1ccc(N(CC(=O)Nc2cc(Cl)ccc2Oc2ccccc2)S(C)(=O)=O)cc1C was read as Ba/F3 V617F tox 26, BaF3 tox inactive, IEC-6 cytotox inactive, KLF5 inhibitor inactive, MT stabilize HCS inactive, BaF3 parental 2 inactive and JAK2V617F conf inactive.
Screening Cc1noc(NC(=O)c2ccc(Cl)c(Cl)c2)c1Cl returned b-catenin transl inactive, Ba/F3 V617F tox 28.7, BaF3 tox inactive, IEC-6 cytotox inactive, KLF5 inhibitor inactive, MT stabilize HCS inactive, BaF3 parental 2 inactive and JAK2V617F conf 46.9.
For Cc1nc(NCc2ccccc2)[nH]c(=O)c1CCC(C)C the results were b-catenin transl inactive, Ba/F3 V617F tox 53, BaF3 tox inactive, IEC-6 cytotox inactive, KLF5 inhibitor inactive, MT stabilize HCS inactive, BaF3 parental 2 inactive and JAK2V617F conf inactive.
Screening COc1cccc(/C=N/n2c(SC)nnc2-c2ccccc2)c1OC returned b-catenin transl inactive, Ba/F3 V617F tox inactive, BaF3 tox inactive, IEC-6 cytotox inactive, KLF5 inhibitor inactive and MT stabilize HCS inactive.

High-throughput results: PubChem, several laboratories
